Assay results collected from several papers.
Target: Broad substrate specificity ATP-binding cassette transporter ABCG2 (ABCG2, Homo sapiens, UniProt Q9UNQ0)
Residues used in one study (Q9UNQ0 1-655): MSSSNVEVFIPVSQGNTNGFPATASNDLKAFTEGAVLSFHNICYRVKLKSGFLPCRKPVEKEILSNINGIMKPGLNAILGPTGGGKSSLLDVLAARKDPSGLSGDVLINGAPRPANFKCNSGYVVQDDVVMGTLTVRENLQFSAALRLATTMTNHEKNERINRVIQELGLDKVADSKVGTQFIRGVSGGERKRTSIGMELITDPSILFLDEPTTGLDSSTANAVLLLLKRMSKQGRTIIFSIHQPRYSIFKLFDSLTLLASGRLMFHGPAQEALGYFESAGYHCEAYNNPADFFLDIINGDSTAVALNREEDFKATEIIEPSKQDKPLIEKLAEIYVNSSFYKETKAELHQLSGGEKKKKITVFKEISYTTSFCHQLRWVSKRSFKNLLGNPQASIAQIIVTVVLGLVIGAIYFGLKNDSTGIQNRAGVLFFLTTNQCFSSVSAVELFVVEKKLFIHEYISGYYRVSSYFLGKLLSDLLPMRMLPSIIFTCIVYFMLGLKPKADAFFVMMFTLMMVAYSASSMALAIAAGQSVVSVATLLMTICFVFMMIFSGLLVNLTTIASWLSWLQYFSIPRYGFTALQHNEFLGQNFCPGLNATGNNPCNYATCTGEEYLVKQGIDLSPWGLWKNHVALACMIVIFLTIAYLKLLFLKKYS

CC(C)[C@H]1Cn2ncc(-c3ccc(C(=O)N4CCCc5ccccc54)cc3)c2CN1C(=O)Cc1ccccc1 — Papp B→A (dog, MDCK-MDR1): 11.9 ×10⁻⁶ cm/s
C=C[C@@H]1C[C@]1(NC(=O)[C@@H]1C[C@@H]2CN1C(=O)[C@H](C(C)(C)C)NC(=O)O[C@@H]1C[C@H]1CCCCCc1nc3ccc(OC)cc3nc1O2)C(=O)NS(=O)(=O)C1CC1 — Ki (transporter uptake, inhibitor; cell membranes): 4 µM
CN(CCC(=O)O)C(=O)c1ccc2c(c1)CC[C@@H]1[C@@H]2CC[C@]2(C)C(c3cncc(F)c3)=CC[C@@H]12 — IC50 (transporter uptake, inhibitor): 7.6 µM
CN(C(=O)n1cnc(-c2ccc[n+]([O-])c2)c1)C1CCCCC1 — inhibition (transporter uptake, inhibitor; MDCK-II; 10 µg/mL): 13%
N#C/C(=C/c1cc(Cl)cc(Cl)c1)c1cccnc1 — inhibition (ligand displacement; 10 µM): ~55%
O=C(O)CSc1nnc(Br)n1-c1ccc(C2CC2)c2ccccc12 — inhibition (transporter uptake, inhibitor; Caco-2; 3 µM, 2 h): 18%
C/C(O)=C(\C#N)C(=O)Nc1ccc(C(F)(F)F)cc1 — Papp A→B (Caco-2; 1 µM, 2 h, pH 7.4): 5.51 ×10⁻⁶ cm/s
O=c1cc(-c2ccccc2)oc2cc(O)cc(O)c12 — inhibition (transporter uptake, inhibitor; Caco-2; 100 µM, 2 h): 92%
CC(=O)c1cc(C(=O)N[C@@H](C)Cn2ccc(-c3ccc(C#N)c(Cl)c3)n2)[nH]n1 — Ki (transporter uptake, inhibitor; cell membranes): 0.56 µM
C[C@@H](C(=O)N1Cc2c(-c3ccc(C(=O)N4CCCc5ccccc54)cc3)cnn2C[C@@H]1C)c1ccccc1 — Papp B→A (dog, MDCK-MDR1): 13.3 ×10⁻⁶ cm/s
